Data from ChEMBL document CHEMBL1629526, “4-[1-(Substituted aryl/alkyl carbonyl)-benzoimidazol-2-yl]-benzenesulfonic acids: synthesis, antimicrobial activity, QSAR studies, and antiviral evaluation” (Eur J Med Chem, 2010).
In brackets after ≈: the same amount, converted by molar mass.

Tests used:
Staphylococcus aureus = experiment: Antimicrobial activity against Staphylococcus aureus after 24 hrs by tube dilution method; format: functional
Bacillus subtilis = experiment: Antimicrobial activity against Bacillus subtilis after 24 hrs by tube dilution method; format: functional
In short: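 Serial dilutions in double-strength nutrient broth (I.P.) with ciprofloxacin as reference, tube dilution, incubated 37 °C for 24 h. MIC is the lowest concentration that inhibited growth.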

Escherichia coli = experiment: Antimicrobial activity against Escherichia coli after 24 hrs by tube dilution method; format: functional
Candida albicans = experiment: Antimicrobial activity against Candida albicans after 48 hrs by tube dilution method; format: functional
Aspergillus niger = experiment: Antimicrobial activity against Aspergillus niger after 7 days by tube dilution method; format: functional; settings: 168 h
[1] = Cytotoxicity against cat CRFK cells assessed as cell viability by MTS assay; format: cell-based, Felis catus; settings: crfk
In short: (§1)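 Uninfected cultures were run in parallel with the antiviral assays. Viability was read by colorimetric formazan MTS assay.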

Felid alphaherpesvirus 1 = experiment: Antiviral activity against Feline herpesvirus 1 infected in cat CRFK cells assessed as inhibition of virus induced cytopathicity after 2 to 4 days by MTS assay; format: functional, organism-based; settings: Felid alphaherpesvirus 1, CRFK
Feline coronavirus = experiment: Antiviral activity against Feline coronavirus infected in cat CRFK cells assessed as inhibition of virus induced cytopathicity after 2 to 4 days by MTS assay; format: functional, organism-based; settings: Alphacoronavirus 1, CRFK
[2] = Cytotoxicity against human HEL cells assessed as altered cell morphology; format: cell-based
In short: (§2)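 Uninfected cell cultures run alongside the antiviral assays, exposed to serial compound dilutions and incubated at 37 °C for 2–4 days. Toxicity was scored microscopically and reported as the minimum cytotoxic concentration (MCC), the lowest concentration causing a detectable change in normal cell morphology.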

Human alphaherpesvirus 1 [3] = experiment: Antiviral activity against Herpes simplex virus 1 KOS infected in HEL cells assessed as inhibition of virus induced cytopathicity after 2 to 4 days by MTS assay; format: functional, organism-based; settings: Human alphaherpesvirus 1, KOS
Human alphaherpesvirus 2 = experiment: Antiviral activity against Herpes simplex virus 2 G infected in HEL cells assessed as inhibition of virus induced cytopathicity after 2 to 4 days by MTS assay; format: functional, organism-based; settings: Human alphaherpesvirus 2, strain G
Vaccinia virus = experiment: Antiviral activity against Vaccinia virus infected in HEL cells assessed as inhibition of virus induced cytopathicity after 2 to 4 days by MTS assay; format: functional, organism-based; settings: Orthopoxvirus vaccinia
[4] = test system: Vesicular stomatitis virus; experiment: Antiviral activity against Vesicular stomatitis virus infected in HEL cells assessed as inhibition of virus induced cytopathicity after 2 to 4 days by MTS assay; format: functional, organism-based
Human alphaherpesvirus 1 [5] = experiment: Antiviral activity against thymidine kinase deficient acyclovir-resistant Herpes simplex virus 1 KOS infected in HEL cells assessed as inhibition of virus induced cytopathicity after 2 to 4 days by MTS assay; format: functional, organism-based; settings: Human alphaherpesvirus 1, KOS
HeLa = experiment: Cytotoxicity against human HeLa cells assessed as cell viability by MTS assay; format: cell-based; settings: hela; in short: as §1
[6] = Cytotoxicity against human HeLa cells assessed as altered cell morphology; format: cell-based; in short: as §2
[7] = test system: Vesicular stomatitis virus; experiment: Antiviral activity against Vesicular stomatitis virus infected in human HeLa cells assessed as inhibition of virus induced cytopathicity by visual scoring of CPE; format: functional, organism-based
[8] = test system: Vesicular stomatitis virus; experiment: Antiviral activity against Vesicular stomatitis virus infected in human HeLa cells assessed as inhibition of virus induced cytopathicity after 2 to 4 days by MTS assay; format: functional, organism-based
Coxsackievirus B4 [9] = experiment: Antiviral activity against coxsackievirus B4 infected in human HeLa cells assessed as inhibition of virus induced cytopathicity by visual scoring of CPE; format: functional, organism-based; settings: Enterovirus B
Coxsackievirus B4 [10] = experiment: Antiviral activity against coxsackievirus B4 infected in human HeLa cells assessed as inhibition of virus induced cytopathicity after 2 to 4 days by MTS assay; format: functional, organism-based; settings: Enterovirus B
[11] = test system: Respiratory syncytial virus; experiment: Antiviral activity against Respiratory syncytial virus infected in human HeLa cells assessed as inhibition of virus induced cytopathicity by visual scoring of CPE; format: functional, organism-based
[12] = test system: Respiratory syncytial virus; experiment: Antiviral activity against Respiratory syncytial virus infected in human HeLa cells assessed as inhibition of virus induced cytopathicity after 2 to 4 days by MTS assay; format: functional, organism-based
MDCK = experiment: Cytotoxicity against MDCK cells assessed as cell viability by MTS assay; format: cell-based, Canis lupus familiaris; settings: dog, mdck; in short: as §1
[13] = Cytotoxicity against MDCK cells assessed as altered cell morphology; format: cell-based, Canis lupus familiaris; settings: dog; in short: as §2
Influenza A virus [14] = experiment: Antiviral activity against Influenza A H3N2 virus subtype infected in MDCK cells assessed as inhibition of virus induced cytopathicity by visual scoring of CPE; format: functional, organism-based
Influenza A virus [15] = experiment: Antiviral activity against Influenza A H3N2 virus subtype infected in MDCK cells assessed as inhibition of virus induced cytopathicity after 2 to 4 days by MTS assay; format: functional, organism-based
Influenza B virus [16] = experiment: Antiviral activity against Influenza B virus infected in MDCK cells assessed as inhibition of virus induced cytopathicity by visual scoring of CPE; format: functional, organism-based
Influenza B virus [17] = experiment: Antiviral activity against Influenza B virus infected in MDCK cells assessed as inhibition of virus induced cytopathicity after 2 to 4 days by MTS assay; format: functional, organism-based
[18] = Cytotoxicity against african green monkey Vero cells assessed as altered cell morphology; format: cell-based; settings: chlorocebus sabaeus; in short: as §2
Human respirovirus 3 = experiment: Antiviral activity against parainfluenza-3 virus infected in african green monkey Vero cells assessed as inhibition of virus induced cytopathicity after 2 to 4 days by MTS assay; format: functional, organism-based; settings: Human respirovirus 3, Vero
[19] = test system: Mammalian orthoreovirus 1; experiment: Antiviral activity against Reovirus 1 virus infected in african green monkey Vero cells assessed as inhibition of virus induced cytopathicity after 2 to 4 days by MTS assay; format: functional, organism-based; settings: Mammalian orthoreovirus 1, Vero
Sindbis virus = experiment: Antiviral activity against Sindbis virus infected in african green monkey Vero cells assessed as inhibition of virus induced cytopathicity after 2 to 4 days by MTS assay; format: functional, organism-based
Coxsackievirus B4 [20] = experiment: Antiviral activity against Coxsackie virus B4 infected in african green monkey Vero cells assessed as inhibition of virus induced cytopathicity after 2 to 4 days by MTS assay; format: functional, organism-based; settings: Enterovirus B
Punta Toro virus = experiment: Antiviral activity against Punta Toro virus infected in african green monkey Vero cells assessed as inhibition of virus induced cytopathicity after 2 to 4 days by MTS assay; format: functional, organism-based

Row | SMILES | MBC (Staphylococcus aureus) | MBC (Bacillus subtilis) | MBC (Escherichia coli) | MFC (Candida albicans) | MFC (Aspergillus niger) | CC50 [1] | EC50 (Felid alphaherpesvirus 1) | EC50 (Feline coronavirus) | MCC [2] | EC50 (Human alphaherpesvirus 1 [3]) | EC50 (Human alphaherpesvirus 2) | EC50 (Vaccinia virus) | EC50 [4] | EC50 (Human alphaherpesvirus 1 [5]) | CC50 (HeLa) | MCC [6] | EC50 [7] | EC50 [8] | EC50 (Coxsackievirus B4 [9]) | EC50 (Coxsackievirus B4 [10]) | further results
1 | O=C(c1ccccc1)n1c(-c2ccc(S(=O)(=O)O)cc2)nc2ccccc21 | 12.5 µg/mL (≈ 33 µM) | > 50 µg/mL | 1.56 µg/mL (≈ 4.12 µM) | 50 µg/mL (≈ 132 µM) | > 50 µg/mL | > 100 µg/mL | > 100 µg/mL | > 100 µg/mL | > 100 µg/mL | > 100 µg/mL | > 100 µg/mL | > 100 µg/mL | > 100 µg/mL | > 100 µg/mL | > 100 µg/mL | > 100 µg/mL | > 100 µg/mL | > 100 µg/mL | > 100 µg/mL | > 100 µg/mL | EC50 [11]: > 100 µg/mL; EC50 [12]: > 100 µg/mL; CC50 (MDCK): > 100 µg/mL; MCC [13]: > 100 µg/mL; EC50 (Influenza A virus [14]): > 100 µg/mL; EC50 (Influenza A virus [15]): > 100 µg/mL; EC50 (Influenza B virus [16]): > 100 µg/mL; EC50 (Influenza B virus [17]): > 100 µg/mL; MCC [18]: > 100 µg/mL; EC50 (Human respirovirus 3): > 100 µg/mL; EC50 [19]: > 100 µg/mL; EC50 (Sindbis virus): > 100 µg/mL; EC50 (Coxsackievirus B4 [20]): > 100 µg/mL; EC50 (Punta Toro virus): > 100 µg/mL
2 | O=C(c1cccnc1)n1c(-c2ccc(S(=O)(=O)O)cc2)nc2ccccc21 | 12.5 µg/mL (≈ 32.9 µM) | > 50 µg/mL | 1.56 µg/mL (≈ 4.11 µM) | > 50 µg/mL | > 50 µg/mL | > 100 µg/mL | > 100 µg/mL | > 100 µg/mL | > 100 µg/mL | > 100 µg/mL | > 100 µg/mL | > 100 µg/mL | > 100 µg/mL | > 100 µg/mL | > 100 µg/mL | > 100 µg/mL | > 100 µg/mL | > 100 µg/mL | > 100 µg/mL | > 100 µg/mL | EC50 [11]: > 100 µg/mL; EC50 [12]: > 100 µg/mL; CC50 (MDCK): > 100 µg/mL; MCC [13]: > 100 µg/mL; EC50 (Influenza A virus [14]): > 100 µg/mL; EC50 (Influenza A virus [15]): > 100 µg/mL; EC50 (Influenza B virus [16]): > 100 µg/mL; EC50 (Influenza B virus [17]): > 100 µg/mL; MCC [18]: > 100 µg/mL; EC50 (Human respirovirus 3): > 100 µg/mL; EC50 [19]: > 100 µg/mL; EC50 (Sindbis virus): > 100 µg/mL; EC50 (Coxsackievirus B4 [20]): > 100 µg/mL; EC50 (Punta Toro virus): > 100 µg/mL
3 | C=C(C)C(=O)n1c(-c2ccc(S(=O)(=O)O)cc2)nc2ccccc21 | 6.25 µg/mL (≈ 18.3 µM) | 12.5 µg/mL (≈ 36.5 µM) | 12.5 µg/mL (≈ 36.5 µM) | > 50 µg/mL | > 50 µg/mL | > 100 µg/mL | > 100 µg/mL | > 100 µg/mL | > 100 µg/mL | > 100 µg/mL | > 100 µg/mL | > 100 µg/mL | > 100 µg/mL | > 100 µg/mL | > 100 µg/mL | > 100 µg/mL | > 100 µg/mL | > 100 µg/mL | > 100 µg/mL | > 100 µg/mL | EC50 [11]: > 100 µg/mL; EC50 [12]: > 100 µg/mL; CC50 (MDCK): > 100 µg/mL; MCC [13]: > 100 µg/mL; EC50 (Influenza A virus [14]): > 100 µg/mL; EC50 (Influenza A virus [15]): > 100 µg/mL; EC50 (Influenza B virus [16]): > 100 µg/mL; EC50 (Influenza B virus [17]): > 100 µg/mL; MCC [18]: > 100 µg/mL; EC50 (Human respirovirus 3): > 100 µg/mL; EC50 [19]: > 100 µg/mL; EC50 (Sindbis virus): > 100 µg/mL; EC50 (Coxsackievirus B4 [20]): > 100 µg/mL; EC50 (Punta Toro virus): > 100 µg/mL
4 | CCCCC(=O)n1c(-c2ccc(S(=O)(=O)O)cc2)nc2ccccc21 | 6.25 µg/mL (≈ 17.4 µM) | 6.25 µg/mL (≈ 17.4 µM) | 6.25 µg/mL (≈ 17.4 µM) | 12.5 µg/mL (≈ 34.9 µM) | > 50 µg/mL | > 100 µg/mL | > 100 µg/mL | > 100 µg/mL | > 100 µg/mL | > 100 µg/mL | > 100 µg/mL | > 100 µg/mL | > 100 µg/mL | > 100 µg/mL | > 100 µg/mL | > 100 µg/mL | > 100 µg/mL | > 100 µg/mL | > 100 µg/mL | > 100 µg/mL | EC50 [11]: > 100 µg/mL; EC50 [12]: > 100 µg/mL; CC50 (MDCK): > 100 µg/mL; MCC [13]: > 100 µg/mL; EC50 (Influenza A virus [14]): > 100 µg/mL; EC50 (Influenza A virus [15]): > 100 µg/mL; EC50 (Influenza B virus [16]): > 100 µg/mL; EC50 (Influenza B virus [17]): > 100 µg/mL; MCC [18]: > 100 µg/mL; EC50 (Human respirovirus 3): > 100 µg/mL; EC50 [19]: > 100 µg/mL; EC50 (Sindbis virus): > 100 µg/mL; EC50 (Coxsackievirus B4 [20]): > 100 µg/mL; EC50 (Punta Toro virus): > 100 µg/mL
